A short description of data set [1]: Antiproliferative activity against human Rec1 cells assessed as reduction in cell viability after 72 hrs by celltiter-glo/CCK8 assay. Format: functional. Conditions: Rec1, 72 h. The procedure, abridged:
(§1)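 Cells were seeded at 1 to 3 × 10⁴ cells/mL with serial compound concentrations and incubated 72 h at 37 °C, 5% CO₂. Viability was read by CellTiter-Glo luminescence or CCK-8 absorbance (450/655 nm). GI50 values are from triplicate testing. GIST-T1 and CHO were grown in DMEM/10% FBS; GIST-882, GIST-48B and MV4-11 in IMDM/10% FBS; other lines in RPMI 1640/10% FBS.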

For data set [2], the target named is Mast/stem cell growth factor receptor Kit (Homo sapiens) (UniProt P10721). Put plainly: Inhibition of Tel-fused cKIT (unknown origin) transfected in mouse BAF3 cells assessed as decrease in cell proliferation after 72 hrs by celltiter-glo/CCK8 assay. In kind it is cell-based. An outline of the steps: as §1
Sequence of Mast/stem cell growth factor receptor Kit (Homo sapiens) (P10721 whole entry, the tested form may be a part): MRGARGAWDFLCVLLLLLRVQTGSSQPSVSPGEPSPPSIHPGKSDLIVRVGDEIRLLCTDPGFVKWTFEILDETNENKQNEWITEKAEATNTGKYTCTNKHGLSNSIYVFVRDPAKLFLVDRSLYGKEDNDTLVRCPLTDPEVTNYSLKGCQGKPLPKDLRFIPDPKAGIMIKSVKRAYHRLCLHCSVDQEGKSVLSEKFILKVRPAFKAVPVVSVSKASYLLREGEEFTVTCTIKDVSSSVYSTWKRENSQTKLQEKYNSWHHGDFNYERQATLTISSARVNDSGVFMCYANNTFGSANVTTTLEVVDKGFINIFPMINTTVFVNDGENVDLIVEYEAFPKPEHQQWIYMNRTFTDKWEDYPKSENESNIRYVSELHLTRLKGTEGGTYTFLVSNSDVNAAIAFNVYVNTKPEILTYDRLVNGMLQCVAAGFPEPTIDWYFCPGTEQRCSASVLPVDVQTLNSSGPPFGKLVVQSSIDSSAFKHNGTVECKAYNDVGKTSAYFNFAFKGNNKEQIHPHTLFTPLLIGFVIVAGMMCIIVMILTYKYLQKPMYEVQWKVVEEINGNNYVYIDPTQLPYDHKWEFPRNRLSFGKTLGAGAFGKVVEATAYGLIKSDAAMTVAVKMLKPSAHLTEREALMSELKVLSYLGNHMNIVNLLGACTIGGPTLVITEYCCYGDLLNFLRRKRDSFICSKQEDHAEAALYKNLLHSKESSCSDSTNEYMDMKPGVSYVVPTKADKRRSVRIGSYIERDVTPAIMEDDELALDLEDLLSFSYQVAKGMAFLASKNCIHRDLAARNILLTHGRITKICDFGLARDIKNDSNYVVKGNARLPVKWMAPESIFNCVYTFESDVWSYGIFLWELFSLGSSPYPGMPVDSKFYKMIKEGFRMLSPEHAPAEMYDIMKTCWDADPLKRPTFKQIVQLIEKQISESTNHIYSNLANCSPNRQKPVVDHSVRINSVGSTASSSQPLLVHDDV
For orientation: In ATP-based viability assays light output follows the ATP content of the culture.

Data set [3] in a line: Antiproliferative activity against mouse BAF3 cells. Format: cell-based.
The target of data set [4] is Mast/stem cell growth factor receptor Kit (Homo sapiens) (UniProt P10721). In words: Inhibition of Tel-fused cKIT L567P mutant (unknown origin) transfected in mouse BAF3 cells assessed as decrease in cell proliferation after 72 hrs by celltiter-glo/CCK8 assay. Format: cell-based.
Data set [5] relates to Mast/stem cell growth factor receptor Kit (Homo sapiens), P10721 [N822K]. Put plainly: Inhibition of Tel-fused cKIT N822K mutant (unknown origin) transfected in mouse BAF3 cells assessed as decrease in cell proliferation after 72 hrs by celltiter-glo/CCK8 assay. Format: cell-based.
Sequence of Mast/stem cell growth factor receptor Kit (Homo sapiens), P10721 [N822K] (P10721 whole entry N822K, the tested form may be a part): as the sequence (P10721 whole entry, the tested form may be a part) above, with N822K counted along it
The nature of data set [6]: Antiproliferative activity against CHO cells assessed as reduction in cell viability after 72 hrs by celltiter-glo/CCK8 assay. Format: cell-based, Cricetulus griseus. The note with it: chinese hamster. The procedure, abridged: as §1
Data set [7] is described as follows: Antiproliferative activity against human U937 cells assessed as reduction in cell viability after 72 hrs by celltiter-glo/CCK8 assay. In kind it is functional. Conditions: U-937, 72 h. The procedure, abridged: as §1
Data set [8] has as its system MV4-11. In words: Antiproliferative activity against FLT3-ITD dependent human MV4-11 cells assessed as reduction in cell viability after 72 hrs by celltiter-glo/CCK8 assay. In kind it is functional. Conditions: MV4-11, 72 h. The procedure, abridged: as §1
The subject of data set [9] is K562. Put plainly: Antiproliferative activity against BCR-ABL dependent human K562 cells assessed as reduction in cell viability after 72 hrs by celltiter-glo/CCK8 assay. Format: functional. Conditions: K562, 72 h. An outline of the steps: as §1
A short description of data set [10]: Antiproliferative activity against CHL cells assessed as reduction in cell viability after 72 hrs by celltiter-glo/CCK8 assay. Format: cell-based, Cricetulus griseus. The note with it: chinese hamster. The procedure, abridged:
as §1

A short description of data set [11]: Antiproliferative activity against cKIT dependent human GISTT1 cells assessed as reduction in cell viability after 72 hrs by celltiter-glo/CCK8 assay. In kind it is functional. Conditions: GISTT1, 72 h. An outline of the steps:
as §1

For data set [12], the system named is Mast/stem cell growth factor receptor Kit (Homo sapiens), P10721 [V559D]. Put plainly: Inhibition of Tel-fused cKIT V559D mutant (unknown origin) transfected in mouse BAF3 cells assessed as decrease in cell proliferation after 72 hrs by celltiter-glo/CCK8 assay. In kind it is cell-based. An outline of the steps: (§2)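 Stable BaF3 lines made by retroviral transduction with mutagenized TEL-KIT MSCV vectors, puromycin selection 48 h, then gradual IL-3 withdrawal until IL-3-independent; grown in RPMI 1640 with 10% FBS. Cells at 1 to 3 × 10⁴ cells/mL exposed to a concentration series for 72 h; viability read by CellTiter-Glo luminescence or CCK-8 absorbance (450/655 nm); GI50 from triplicate testing.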
Sequence of Mast/stem cell growth factor receptor Kit (Homo sapiens), P10721 [V559D] (P10721 whole entry V559D, the tested form may be a part): as the sequence (P10721 whole entry, the tested form may be a part) above, with V559D counted along it

The nature of data set [13]: Antiproliferative activity against FLT3-ITD dependent human MOLM14 cells assessed as reduction in cell viability after 72 hrs by celltiter-glo/CCK8 assay. Format: functional. The note with it: MOLM-14, 72 h. The procedure, abridged: as §1
In data set [14] the test system is Mast/stem cell growth factor receptor Kit (Homo sapiens), P10721 [V559D,V654A]. Put plainly: Inhibition of Tel-fused cKIT V559D/V654A double mutant (unknown origin) transfected in mouse BAF3 cells assessed as decrease in cell proliferation after 72 hrs by celltiter-glo/CCK8 assay. In kind it is cell-based. An outline of the steps:
as §2

Data set [15] is described as follows: Antiproliferative activity against human HL60 cells assessed as reduction in cell viability after 72 hrs by celltiter-glo/CCK8 assay. Format: functional. The note with it: HL-60, 72 h. An outline of the steps:
as §1

The nature of data set [16]: Antiproliferative activity against cKIT dependent human GIST882 cells assessed as reduction in cell viability after 72 hrs by celltiter-glo/CCK8 assay. In kind it is functional. Conditions: GIST882, 72 h. An outline of the steps:
as §1

The subject of data set [17] is Mast/stem cell growth factor receptor Kit (Homo sapiens), P10721 [V654A]. Put plainly: Inhibition of Tel-fused cKIT V654A mutant (unknown origin) transfected in mouse BAF3 cells assessed as decrease in cell proliferation after 72 hrs by celltiter-glo/CCK8 assay. In kind it is cell-based. An outline of the steps: as §2
Data set [18] can be described thus: Antiproliferative activity against human GIST48B cells assessed as reduction in cell viability after 72 hrs by celltiter-glo/CCK8 assay. Format: functional. An outline of the steps: as §1
Data set [19] deals with Mast/stem cell growth factor receptor Kit (Homo sapiens), P10721 [V559D,T670I]. In words: Inhibition of Tel-fused cKIT T670I/V559D double mutant (unknown origin) transfected in mouse BAF3 cells assessed as decrease in cell proliferation after 72 hrs by celltiter-glo/CCK8 assay. Format: cell-based. An outline of the steps: as §2
Sequence of Mast/stem cell growth factor receptor Kit (Homo sapiens), P10721 [V559D,T670I] (P10721 whole entry V559D/T670I, the tested form may be a part): as the sequence (P10721 whole entry, the tested form may be a part) above, with V559D, T670I counted along it
The nature of data set [20]: Antiproliferative activity against human BCR-ABL dependent MEG01 cells assessed as reduction in cell viability after 72 hrs by celltiter-glo/CCK8 assay. Format: functional. Conditions: MEG-01, 72 h.
A short description of data set [21]: Antiproliferative activity against BCR-ABL dependent human KU812 cells assessed as reduction in cell viability after 72 hrs by celltiter-glo/CCK8 assay. In kind it is functional. The note with it: KU812, 72 h. An outline of the steps:
as §1

For data set [22], the system named is Mast/stem cell growth factor receptor Kit (Homo sapiens), P10721 [T670I]. In words: Inhibition of Tel-fused cKIT T670I mutant (unknown origin) transfected in mouse BAF3 cells assessed as decrease in cell proliferation after 72 hrs by celltiter-glo/CCK8 assay. Format: cell-based. An outline of the steps: as §2
Sequence of Mast/stem cell growth factor receptor Kit (Homo sapiens), P10721 [T670I] (P10721 whole entry T670I, the tested form may be a part): as the sequence (P10721 whole entry, the tested form may be a part) above, with T670I counted along it
The test system of data set [23] is Mast/stem cell growth factor receptor Kit (Homo sapiens), P10721 [D816V]. In words: Inhibition of Tel-fused cKIT D816V mutant (unknown origin) transfected in mouse BAF3 cells assessed as decrease in cell proliferation after 72 hrs by celltiter-glo/CCK8 assay. Format: cell-based. The procedure, abridged:
as §2

Sequence of Mast/stem cell growth factor receptor Kit (Homo sapiens), P10721 [V654A] (P10721 whole entry V654A, the tested form may be a part): as the sequence (P10721 whole entry, the tested form may be a part) above, with V654A counted along it
Sequence of Mast/stem cell growth factor receptor Kit (Homo sapiens), P10721 [V559D,V654A] (P10721 whole entry V559D/V654A, the tested form may be a part): as the sequence (P10721 whole entry, the tested form may be a part) above, with V559D, V654A counted along it
Sequence of Mast/stem cell growth factor receptor Kit (Homo sapiens), P10721 [D816V] (P10721 whole entry D816V, the tested form may be a part): as the sequence (P10721 whole entry, the tested form may be a part) above, with D816V counted along it

Regarding `Cc1ccc(NC(=O)c2ccc(CN3CCN(C)CC3)cc2)cc1Nc1nccc(-c2cccnc2)n1` [IMATINIB], the GI50 is > 10 µM in data set [1]; 0.4 µM in data set [2]; > 10 µM in data set [3]; 0.1 µM in [4]; 1.29 µM in data set [5]; > 10 µM in data set [7]. Further, the GI50 in data set [8] is > 10 µM; in data set [9], 0.12 µM; in data set [11], 0.008 µM; in [12], 0.039 µM; in data set [13], > 10 µM; in data set [14] it was 3 µM. For the same compound, the GI50 was > 10 µM in data set [15]; 0.014 µM in [16]; 2.49 µM in [17]; > 10 µM in data set [18]; 6.67 µM in data set [19]. Further, the GI50 at 72 h in data set [6] and in data set [10] was > 10 µM throughout.
As for `CCN(CC)CCNC(=O)c1c(C)[nH]c(/C=C2\C(=O)Nc3ccc(F)cc32)c1C` [SUNITINIB], the GI50 stood at 0.87 µM in [1]; 0.078 µM in data set [2]; 2.78 µM in data set [3]; 1.2 µM in data set [20]; 1.7 µM in data set [7]; 0.001 µM in [8]. Besides, the GI50 in data set [9] amounted to 1 µM; in [21] it was 1.1 µM; in data set [11] it was 0.041 µM; in data set [22], 0.002 µM; in [12], 0.009 µM; in [13], 0.005 µM. Moreover, the GI50 in [15] is 0.001 µM; in data set [16], 0.11 µM; in data set [17], 0.02 µM; in [23] it was 1.38 µM; in [18] it was 2.01 µM; in [19], 0.053 µM. The GI50 at 72 h in data set [6] came to 2.03 µM; in data set [10], 2.48 µM.

One may read the GI50 as the concentration giving 50% growth inhibition.

(Values after ChEMBL document CHEMBL3808357, “Discovery of N-(3-((1-Isonicotinoylpiperidin-4-yl)oxy)-4-methylphenyl)-3-(trifluoromethyl)benzamide (CHMFL-KIT-110) as a Selective, Potent, and Orally Available Type II c-KIT Kinase Inhibitor for Gastrointestinal Stromal Tumors (GISTs)” (J Med Chem, 2016).)
